ChEMBL document CHEMBL1287738, “Synthesis and biological evaluation of retinoid-chalcones as inhibitors of colon cancer cell growth” (Bioorg Med Chem Lett, 2010)

Tested on: HT-29
Assay: Growth inhibition of human HT-29 cell
Format: functional, cell-based
In short: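 Human colon carcinoma HT-29 cells (Apc-null, wild-type β-catenin) incubated with varying concentrations of each compound for 3 days at 37°C; growth inhibition measured.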

IC50: 3.7 µM
SMILES: N#Cc1ccc(/C=C/C(=O)c2ccccc2)cc1
